Reference: ChEMBL document CHEMBL3085773, “A general method for making peptide therapeutics resistant to serine protease degradation: application to dipeptidyl peptidase IV substrates” (J Med Chem, 2013)
Square brackets hold non-standard residues; d marks the D form. Peptide text beside a SMILES is read from it. ξ: configuration not given here. ξAsp(3,3-Me2) = CC(C)(C(=O)O)C(N)C(=O)O; ξTle = CC(C)(C)C(N)C(=O)O

Columns and labels:
[1] = molecular target: DPP4 (dipeptidyl peptidase 4) (Sus scrofa, UniProt P22411); assay: Stability of the compound assessed as porcine DPP4-mediated compound degradation measured intact level at 0.1 mM measured at 30 mins by reverse-phase HPLC/MS analysis; format: ADME; conditions: pig, read-out: Stability
Chain of DPP4 (dipeptidyl peptidase 4) (P22411 whole entry): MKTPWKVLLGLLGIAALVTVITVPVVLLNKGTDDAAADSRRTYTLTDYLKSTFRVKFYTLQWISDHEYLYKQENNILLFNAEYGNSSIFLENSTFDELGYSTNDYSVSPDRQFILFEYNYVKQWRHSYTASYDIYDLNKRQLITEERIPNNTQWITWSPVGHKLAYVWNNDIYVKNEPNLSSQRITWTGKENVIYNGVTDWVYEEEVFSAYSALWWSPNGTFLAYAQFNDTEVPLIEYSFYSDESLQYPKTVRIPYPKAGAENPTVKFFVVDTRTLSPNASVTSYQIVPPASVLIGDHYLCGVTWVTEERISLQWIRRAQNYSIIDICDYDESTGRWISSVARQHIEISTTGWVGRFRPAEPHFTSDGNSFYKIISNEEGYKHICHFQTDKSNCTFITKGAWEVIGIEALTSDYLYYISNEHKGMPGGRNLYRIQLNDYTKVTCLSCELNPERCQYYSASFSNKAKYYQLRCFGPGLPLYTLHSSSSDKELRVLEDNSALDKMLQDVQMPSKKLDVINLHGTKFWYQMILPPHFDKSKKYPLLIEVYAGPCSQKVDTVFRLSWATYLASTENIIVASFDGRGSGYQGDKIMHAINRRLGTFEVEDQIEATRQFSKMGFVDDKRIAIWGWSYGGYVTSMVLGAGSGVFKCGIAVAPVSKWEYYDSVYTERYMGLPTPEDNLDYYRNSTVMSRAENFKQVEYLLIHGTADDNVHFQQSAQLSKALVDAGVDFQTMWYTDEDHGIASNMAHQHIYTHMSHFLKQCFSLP
How it was run: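 Synthetic hexapeptides (0.1 mM) incubated at 37 °C with 10 mU/mL DPP IV purified from porcine kidney in 50 mM HEPES, 0.14 M NaCl, pH 8.0; intact peptide by HPLC-MS, expressed as percent of time-zero value.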

Alpha-lytic protease = Alpha-lytic protease (Lysobacter enzymogenes, UniProt P00778); assay: Stability of the compound assessed as Lysobacter enzymogenes alpha-LP-mediated compound degradation at 0.1 mM after 5 hrs by reverse-phase HPLC/MS analysis; format: ADME; conditions: 100 µM
Chain of Alpha-lytic protease (P00778 whole entry): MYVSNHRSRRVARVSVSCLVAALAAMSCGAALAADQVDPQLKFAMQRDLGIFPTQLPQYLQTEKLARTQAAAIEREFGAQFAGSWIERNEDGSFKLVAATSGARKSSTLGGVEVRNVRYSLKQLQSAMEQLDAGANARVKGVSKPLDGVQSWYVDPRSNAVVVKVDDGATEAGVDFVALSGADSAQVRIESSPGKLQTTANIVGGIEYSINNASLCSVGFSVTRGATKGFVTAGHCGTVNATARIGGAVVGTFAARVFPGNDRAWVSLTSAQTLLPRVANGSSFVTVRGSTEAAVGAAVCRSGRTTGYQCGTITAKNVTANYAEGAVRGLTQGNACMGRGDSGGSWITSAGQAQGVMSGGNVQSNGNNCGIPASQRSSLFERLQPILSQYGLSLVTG

Trypsin = Trypsin (Sus scrofa, UniProt P00761); assay: Stability of the compound assessed as porcine pancreatic trypsin-mediated compound degradation at 0.1 mM after 5 hrs by reverse-phase HPLC/MS analysis; format: ADME; conditions: pig, isolated protein, 100 µM
Chain of Trypsin (P00761 whole entry): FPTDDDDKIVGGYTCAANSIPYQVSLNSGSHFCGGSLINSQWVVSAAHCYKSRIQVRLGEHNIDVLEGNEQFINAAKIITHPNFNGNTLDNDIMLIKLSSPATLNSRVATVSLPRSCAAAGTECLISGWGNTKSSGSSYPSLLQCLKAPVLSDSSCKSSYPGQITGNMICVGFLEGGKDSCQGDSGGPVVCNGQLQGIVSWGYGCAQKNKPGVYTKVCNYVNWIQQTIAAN

[2] = molecular target: Chymotrypsinogen A (Bos taurus) (UniProt P00766); assay: Stability of the compound assessed as bovine pancreatic chymotrypsin-mediated compound degradation measured intact level at 0.1 mM after 0.6 hrs by reverse-phase HPLC/MS analysis; conditions: cow
Dipeptidyl peptidase 4 = Dipeptidyl peptidase 4 (Homo sapiens, UniProt P27487); assay: Stability of the compound assessed as recombinant human DPP4-mediated compound degradation at 0.1 mM measured after 24 hrs by reverse-phase HPLC/MS analysis; format: ADME; conditions: 100 µM
Chain of Dipeptidyl peptidase 4 (P27487 whole entry): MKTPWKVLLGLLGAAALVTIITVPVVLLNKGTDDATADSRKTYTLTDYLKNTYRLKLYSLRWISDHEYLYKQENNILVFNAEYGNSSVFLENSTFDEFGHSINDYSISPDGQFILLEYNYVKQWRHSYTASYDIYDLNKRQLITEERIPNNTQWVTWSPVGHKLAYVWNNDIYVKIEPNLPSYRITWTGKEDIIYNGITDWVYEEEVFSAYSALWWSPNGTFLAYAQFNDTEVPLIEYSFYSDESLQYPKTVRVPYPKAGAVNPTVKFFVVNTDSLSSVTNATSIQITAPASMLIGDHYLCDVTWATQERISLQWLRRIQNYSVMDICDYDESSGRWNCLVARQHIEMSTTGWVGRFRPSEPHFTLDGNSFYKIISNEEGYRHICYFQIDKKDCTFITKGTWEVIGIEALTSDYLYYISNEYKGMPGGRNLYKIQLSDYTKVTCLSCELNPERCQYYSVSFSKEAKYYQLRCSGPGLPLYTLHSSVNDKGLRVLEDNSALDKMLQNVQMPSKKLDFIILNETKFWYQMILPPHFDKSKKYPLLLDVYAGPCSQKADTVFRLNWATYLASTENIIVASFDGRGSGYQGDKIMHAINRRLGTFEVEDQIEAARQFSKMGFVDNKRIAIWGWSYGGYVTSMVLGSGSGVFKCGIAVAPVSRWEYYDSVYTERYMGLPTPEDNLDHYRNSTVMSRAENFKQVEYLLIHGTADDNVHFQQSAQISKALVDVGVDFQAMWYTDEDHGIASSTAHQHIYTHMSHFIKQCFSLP
How it was run: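 GLP-1 peptides (0.1 mM) incubated at 37 °C with recombinant human DPP IV in 50 mM HEPES, 0.14 M NaCl, pH 8.0, up to 24 h; acid-quenched samples analysed by RP-HPLC-MS for intact peptide.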

Work on `CC[C@H](C)[C@H](NC(=O)[C@@H]1CCCN1C(=O)[C@H](C)N)C(=O)N[C@@H](CO)C(=O)N[C@@H](Cc1c[nH]c2ccccc12)C(=O)N[C@@H](CO)C(=O)O` (H-APISWS-OH) yielded a remaining at 0.5 h, 100 µM [1] of less than 70%.
In the case of `CC(C)C[C@H](NC(=O)[C@@H](N)CC(C)C)C(=O)N1CCC[C@H]1C(=O)N[C@@H](CCCNC(=N)N)C(=O)N[C@H](C(=O)N[C@@H](C)C(=O)NC(C(=O)NCC(=O)N[C@@H](CO)C(=O)N[C@@H](CO)C(=O)N[C@@H](Cc1ccccc1)C(=O)N[C@H](C(=O)N[C@H](C(=O)N[C@H](C(=O)O)C(C)C)[C@@H](C)O)C(C)C)C(C)(C)C)C(C)C` (stereo not given in full) (H-LLPRVA[ξTle]GSSFVTV-OH), the Stability (Alpha-lytic protease) is reported as “Stable”.
With `CC(C)[C@H](NC(=O)C(NC(=O)[C@H](Cc1c[nH]c2ccccc12)NC(=O)[C@H](C)NC(=O)C(NC(=O)[C@H](Cc1ccccc1)NC(=O)C(NC(=O)[C@H](CCCCN)NC(=O)[C@H](C)NC(=O)[C@H](C)NC(=O)[C@H](CCC(N)=O)NC(=O)CNC(=O)[C@H](CCC(=O)O)NC(=O)C(NC(=O)[C@H](Cc1ccc(O)cc1)NC(=O)[C@H](CO)NC(=O)[C@H](CO)NC(=O)[C@@H](NC(=O)[C@H](CC(=O)O)NC(=O)[C@H](CO)NC(=O)C(NC(=O)[C@H](Cc1ccccc1)NC(=O)[C@@H](NC(=O)CNC(=O)C(NC(=O)[C@H](C)NC(=O)[C@@H](N)Cc1c[nH]cn1)C(C)(C)C(=O)O)[C@@H](C)O)C(C)(C)C)C(C)C)C(C)(C)C)C(C)(C)C(=O)O)C(C)(C)C)C(C)(C)C)C(=O)N[C@@H](CCCCN)C(=O)NC(C(=O)N[C@@H](CCCNC(=N)N)C(N)=O)C(C)(C)C(=O)O` (stereo not given in full) (H-HA[ξAsp(3,3-Me2)]GTF[ξTle]SDVSSY[ξTle]EGQAAK[ξAsp(3,3-Me2)]F[ξTle]AW[ξTle]VK[ξAsp(3,3-Me2)]R-NH2) the Stability (Trypsin) was “Stable” and the remaining at 0.6 h, 100 µM [2] was 50%.
With `CC[C@H](C)[C@H](NC(=O)[C@H](Cc1ccccc1)NC(=O)[C@H](CCC(=O)O)NC(=O)[C@H](CCCCN)NC(=O)[C@H](C)NC(=O)[C@H](C)NC(=O)[C@H](CCC(N)=O)NC(=O)CNC(=O)[C@H](CCC(=O)O)NC(=O)[C@H](CC(C)C)NC(=O)[C@H](Cc1ccc(O)cc1)NC(=O)[C@H](CO)NC(=O)[C@H](CO)NC(=O)[C@@H](NC(=O)[C@H](CC(=O)O)NC(=O)[C@H](CO)NC(=O)[C@@H](NC(=O)[C@H](Cc1ccccc1)NC(=O)[C@@H](NC(=O)CNC(=O)C(NC(=O)[C@H](C)NC(=O)[C@@H](N)Cc1cnc[nH]1)C(C)(C)C)[C@@H](C)O)[C@@H](C)O)C(C)C)C(=O)N[C@@H](C)C(=O)N[C@@H](Cc1c[nH]c2ccccc12)C(=O)N[C@@H](CC(C)C)C(=O)N[C@H](C(=O)N[C@@H](CCCCN)C(=O)NCC(=O)N[C@@H](CCCN=C(N)N)C(N)=O)C(C)C` (stereo not given in full) the Stability (Dipeptidyl peptidase 4) was “Stable”.
